In brackets after ≈: the same amount, converted by molar mass. Activity calls are given as the source filed them.
How the values were obtained:
DU-145 = assay: Cytotoxicity against human DU145 cells; format: functional; conditions: read-out: ED50 (the source's name)
Procedure, shortened: (§1)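 Human tumour cell lines DU145, A549, KB and multidrug-resistant KB-VIN were exposed to the quassinoids, with paclitaxel as reference. ED50 was the mean concentration giving 50% effect under the defined assay condition, reported in µM.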

A549 = assay: Cytotoxicity against human A549 cells; format: functional; conditions: read-out: ED50 (the source's name); procedure, shortened: as §1
KB = assay: Cytotoxicity against human KB cells; format: functional; conditions: read-out: ED50 (the source's name); procedure, shortened: as §1
[1] = Cytotoxicity against human KBVIN cells; format: functional; conditions: read-out: ED50 (the source's name); procedure, shortened: as §1
[2] = Growth inhibition of human KBVIN cells at 10 ug/ml; format: functional; conditions: read-out: GI
Mus musculus [3] = assay: Reduction of mammary gland ductal branching in […]/p53-deficient C57BL/6/129/Sv mouse model at 0.1 mg/kg, ip daily for 7 days measured post last dose by immunohistochemistry; format: functional
Procedure, shortened: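 Three-month-old Brca1/p53 conditional mutant mice (Cre, mixed C57BL/6 and 129/Sv background) given […] daily for 7 days. Dose is drawn from a 1 mg/mL DMSO stock, 10 µL mixed with 30 µL 40% PEG and 60 µL 0.9% NaCl at dosing. Controls get vehicle. Fourth-pair glands are whole-mounted, Carnoy-fixed 3 h and carmine alum-stained overnight. Branching points are counted relative to vehicle, two-tailed t-test.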

Mus musculus [4] = assay: Reduction of mammary gland ductal branching in […]/p53-deficient C57BL/6/129/Sv mouse model at 0.1 mg/kg, ip daily for 5 days measured post last dose by immunohistochemistry; format: functional, organism-based; design: dose 0.1 mg/kg
Procedure, shortened: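 Three-month-old Brca1/p53 conditional mutant mice (mixed C57BL/6 and 129/Sv background) dosed i.p. daily for 5 days, with vehicle controls. Fourth-pair mammary glands are whole-mounted, fixed in Carnoy's 3 h and stained overnight with carmine alum. Ductal branching points are scored against vehicle-treated mice, significance by two-tailed t-test.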

BT-474 = assay: Cytotoxicity against human BT474 cells; format: functional, cell-based
MCF7 [5] = assay: Cytotoxicity against human MCF7 cells; format: functional, cell-based
MCF7 [6] = assay: Cytotoxicity against human MCF7 cells overexpressing HER2; format: functional, cell-based
MDA-MB-468 = assay: Cytotoxicity against human MDA-MB-468 cells; format: functional, cell-based
MDA-MB-231 = assay: Cytotoxicity against human MDA-MB-231 cells; format: functional, cell-based
SK-BR-3 = assay: Cytotoxicity against human SK-BR-3 cells; format: functional, cell-based
[7] = Cytotoxicity against human HeyA8 cells; format: functional, cell-based; conditions: HEY A8
[8] = Cytotoxicity against human MSPC1 cells; format: functional, cell-based
[9] = Cytotoxicity against human 2774-C10 cells; format: functional, cell-based
[10] = Cytotoxicity against human HOC7 cells; format: functional, cell-based

Structure (SMILES)	EC50 (DU-145) [nM]	EC50 (A549) [nM]	EC50 (KB) [nM]	EC50 [1] [nM]	also measured
CC[C@@](C)(OC(C)=O)C(=O)O[C@H]1C(=O)O[C@@H]2C[C@H]3C(C)=CC(=O)[C@@H](O)[C@]3(C)[C@H]3[C@@]4(O)OC[C@]32[C@@H]1[C@@H](C)[C@H]4O	70	70	70	440	
CC[C@](C)(OC(C)=O)C(=O)O[C@H]1C(=O)O[C@@H]2C[C@H]3C(C)=C[C@H](O)[C@@H](O)[C@]3(C)[C@H]3[C@@]4(O)OC[C@]32[C@@H]1[C@@H](C)[C@H]4O	830	3600	670		inhibition of growth at 10 µg/mL [2]: < 50%
COC(=O)[C@@]12OC[C@]34[C@H]([C@@H](O)[C@@H]1O)[C@@]1(C)CC(=O)C(O)=C(C)[C@@H]1C[C@H]3OC(=O)[C@H](OC(=O)/C=C(\C)C(C)C)[C@@H]24					inhibition (Mus musculus [3]): Active; inhibition (Mus musculus [4]): Active
CC[C@](C)(OC(C)=O)C(=O)O[C@H]1C(=O)O[C@@H]2C[C@H]3C(C)=CC(=O)[C@@H](O)[C@]3(C)[C@H]3[C@@]4(O)OC[C@]32[C@@H]1[C@@H](C)[C@H]4O [2'-ACETOXY-GLAUCARUBINONE]	40	60	50	420	IC50 (BT-474): 28.4 µg/mL (≈ 52.9 µM); IC50 (MCF7 [5]): 8.13 µg/mL (≈ 15.2 µM); IC50 (MCF7 [6]): 0.013 µg/mL (≈ 0.0242 µM); IC50 (MDA-MB-468): 0.016 µg/mL (≈ 0.0298 µM); IC50 (MDA-MB-231): 0.077 µg/mL (≈ 0.144 µM); IC50 (SK-BR-3): 0.014 µg/mL (≈ 0.0261 µM); IC50 [7]: < 0.01 µg/mL; IC50 [8]: < 0.01 µg/mL; IC50 [9]: < 0.01 µg/mL; IC50 [10]: < 0.01 µg/mL
CCC(C)C(=O)O[C@H]1C(=O)O[C@@H]2C[C@H]3C(C)=CC(=O)[C@@H](O)[C@]3(C)[C@H]3[C@]4(O)OC[C@]32[C@@H]1[C@@H](C)[C@H]4O (stereo not given in full) [AILANTHINONE]	90	130	180	370	
CCC(C)C(=O)O[C@H]1C(=O)O[C@@H]2C[C@H]3C(C)=C[C@H](O)[C@@H](O)[C@]3(C)[C@H]3[C@@]4(O)OC[C@]32[C@@H]1[C@@H](C)[C@H]4O (stereo not given in full) [EXCELSIN]	4700	16000	4300		inhibition of growth at 10 µg/mL [2]: < 50%
CC[C@](C)(O)C(=O)O[C@H]1C(=O)O[C@@H]2C[C@H]3C(C)=CC(=O)[C@@H](O)[C@]3(C)[C@H]3[C@@]4(O)OC[C@]32[C@@H]1[C@@H](C)[C@H]4O [GLAUCARUBINONE]	470	880	440	1240	
CC(=O)O[C@H]1C(=O)[C@@]2(C)[C@H]([C@H](OC(=O)c3ccccc3)[C@]3(O)C[C@H](OC(=O)[C@H](O)[C@@H](NC(=O)c4ccccc4)c4ccccc4)C(C)=C1C3(C)C)[C@]1(OC(C)=O)CO[C@@H]1C[C@@H]2O [PACLITAXEL]	3	8	7	> 1000	

From ChEMBL document CHEMBL1221399, “Antitumor Agents. 282. 2'-(R)-O-acetylglaucarubinone, a quassinoid from Odyendyea gabonensis as a potential anti-breast and anti-ovarian cancer agent” (J Nat Prod, 2010)
